Assay results from ChEMBL document CHEMBL1141337, “The berkeleyacetals, three meroterpenes from a deep water acid mine waste Penicillium” (J Nat Prod, 2007).
Calls of active or inactive are those of the source. No cut-off for these calls is given here.

Tests used:
[1] = target: Stromelysin-1 (Homo sapiens) (UniProt P08254); assay: Inhibition of MMP3
Caspase-1 (Homo sapiens) = target: T1, Caspase-1 (Homo sapiens) (UniProt P29466); assay: Inhibition of caspase 1
T1 sequence (whole entry): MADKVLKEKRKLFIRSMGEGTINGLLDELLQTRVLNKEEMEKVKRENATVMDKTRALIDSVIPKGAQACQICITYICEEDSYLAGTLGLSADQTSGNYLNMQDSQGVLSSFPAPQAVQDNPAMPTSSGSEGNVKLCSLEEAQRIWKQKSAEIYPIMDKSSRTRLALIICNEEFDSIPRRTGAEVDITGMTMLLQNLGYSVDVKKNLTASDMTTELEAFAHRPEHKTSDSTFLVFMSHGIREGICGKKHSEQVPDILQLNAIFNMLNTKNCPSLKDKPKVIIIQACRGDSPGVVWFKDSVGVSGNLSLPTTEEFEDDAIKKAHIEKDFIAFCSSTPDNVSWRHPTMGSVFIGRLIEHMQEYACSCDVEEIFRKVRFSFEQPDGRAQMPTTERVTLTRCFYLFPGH

NCI-H460 = assay: Growth inhibition of human NCI-H460 cells; format: functional, cell-based
How it was run: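 Run by the NCI Developmental Therapeutics Program human cancer cell line screen in its single-dose–response format.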

Chain of Stromelysin-1 (Homo sapiens) (P08254 100-477 limits assumed): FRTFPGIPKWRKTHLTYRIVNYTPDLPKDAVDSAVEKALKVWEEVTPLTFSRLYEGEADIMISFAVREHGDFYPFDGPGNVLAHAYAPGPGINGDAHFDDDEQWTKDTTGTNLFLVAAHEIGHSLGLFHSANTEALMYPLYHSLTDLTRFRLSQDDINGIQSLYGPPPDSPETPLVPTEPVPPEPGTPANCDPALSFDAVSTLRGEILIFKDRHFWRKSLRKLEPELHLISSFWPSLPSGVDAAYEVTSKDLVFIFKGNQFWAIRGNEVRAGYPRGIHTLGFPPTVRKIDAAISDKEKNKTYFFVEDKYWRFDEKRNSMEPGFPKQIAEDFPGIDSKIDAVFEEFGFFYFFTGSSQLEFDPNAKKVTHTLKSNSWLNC

| Compound | Activity [1] | Activity (Caspase-1 (Homo sapiens)) | Activity (NCI-H460) |
| --- | --- | --- | --- |
| C[C@@H]1O[C@@H]2OC(=O)[C@]3(C)C[C@@H]4[C@](C)(C(=O)C=C5C(=CC(=O)OC5(C)C)[C@@]45CO5)[C@H](C1=O)[C@H]23 | Active | Active | Active |
| C=C1[C@@]2(C)C[C@H]3C(C)=C4CC(=O)OC(C)(C)C4=CC[C@]3(C)[C@]1(C(=O)OC)C(=O)[C@@](C)(O)C2=O | Active | Active | Active |
| C=C1[C@@]2(C)C[C@H]3[C@@]4(C)C(=CC[C@]3(C)[C@]1(C(=O)OC)C(=O)[C@@](C)(O)C2=O)C(C)(C)C(=O)C[C@H]4O | Active | Active |  |

More lines, main results first:

| Activity [1] | Activity (Caspase-1 (Homo sapiens)) | Compound | Activity (NCI-H460) |
| --- | --- | --- | --- |
| Active | Active | COC(=O)[C@]12C(=O)[C@H](C)O[C@@H]3OC(=O)[C@](C)(C[C@H]4C(C)=C5CC(=O)OC(C)(C)C5=CC[C@@]41C)[C@@H]32 |  |
| Active | Active | COC(=O)[C@]12C(=O)[C@H](C)O[C@@H]3OC(=O)[C@](C)(C[C@H]4[C@]5(CO5)C5=CC(=O)OC(C)(C)C5=CC[C@@]41C)[C@@H]32 |  |
